# High-throughput results from PubChem BioAssay.
# Sampled rows, rich in hits. Any-hit rate of the full collection: about 1.8%.
# ARNT TACC3 PPI: disrupts binding between human ARNT and TACC3; 390,000 tested, 0.66% active; Q9Y6A5; inhibition, % at 9.99 µM; AID 623870; AlphaScreen His-ARNT PAS-B/GST-TACC3 binding, luminescence; TACC3 fragment carries E629A point mutation;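 active means mean inhibition of replicates at least 50% and at least half of replicates each reaching 50%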;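 further: 0% = complete ARNT plus TACC3 wells and 100% = ARNT alone without TACC3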
# TCR-CD3 inh: blocks the human TCR-CD3 interaction | inhibition, % at 9.4 µM | TAMRA-labeled TCR probe fluorescence, biochemical | AID 651800 | 360,000 tested, 0.37% active;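 further: recombinant mutant TCR 2C K166C tagged with TAMRA read by polarization; 0% = receptor in buffer alone and 100% = receptor with positive control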
# HTRA1 inh: blocks human HTRA1 serine peptidase; Q92743; recombinant HTRA1, FP-rhodamine activity-based probe, fluorescence polarization; inhibition, % at 5.96 µM; 340,000 tested, 0.5% active; in the data active means inhibition above about 36%;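 further: 0% = enzyme with DMSO and 100% = wells lacking enzyme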
# ABHD4 inh: inhibits mouse alpha/beta hydrolase domain 4. 370,000 tested, 0.54% active. inhibition, % at 8.92 µM. purified mABHD4, FP-Rh probe fluorescence polarization. Q8VD66. AID 720543;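 active means inhibition exceeding the mean over every tested compound plus 3 SD, cut at about 30% in these data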;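 further: 0% = plate median of compound wells and 100% = S159A mutant with DMSO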
#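 Assay system: Wild-type mouse ABHD4 protein | Medium: HEPES pH 7.0 buffer, 150 mM NaCl, 0.01% Pluronic F-127 | Incubation: Enzyme–compound pre-incubation 45 min, then probe 60 min, both 25 °C | Technique: Fluorescence polarization with parallel and perpendicular emission, 525/598 nm | Evaluation: % inhibition of FP-Rh probe binding versus controls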
# SIAE primary: blocks human sialic acid acetylesterase; inhibition, % at 9.66 µM; Q9HAT2; SIAE FP-Rh probe binding, fluorescence polarization; 370,000 tested, 0.69% active; AID 1053197;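 active means inhibition above a cutoff: mean of compounds within the control limits plus 3 SD of those, cut at about 17% in these data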;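 further: 0% = plate median of compound wells and 100% = probe without SIAE protein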
# Target sequence (Q9HAT2 whole entry, looked up): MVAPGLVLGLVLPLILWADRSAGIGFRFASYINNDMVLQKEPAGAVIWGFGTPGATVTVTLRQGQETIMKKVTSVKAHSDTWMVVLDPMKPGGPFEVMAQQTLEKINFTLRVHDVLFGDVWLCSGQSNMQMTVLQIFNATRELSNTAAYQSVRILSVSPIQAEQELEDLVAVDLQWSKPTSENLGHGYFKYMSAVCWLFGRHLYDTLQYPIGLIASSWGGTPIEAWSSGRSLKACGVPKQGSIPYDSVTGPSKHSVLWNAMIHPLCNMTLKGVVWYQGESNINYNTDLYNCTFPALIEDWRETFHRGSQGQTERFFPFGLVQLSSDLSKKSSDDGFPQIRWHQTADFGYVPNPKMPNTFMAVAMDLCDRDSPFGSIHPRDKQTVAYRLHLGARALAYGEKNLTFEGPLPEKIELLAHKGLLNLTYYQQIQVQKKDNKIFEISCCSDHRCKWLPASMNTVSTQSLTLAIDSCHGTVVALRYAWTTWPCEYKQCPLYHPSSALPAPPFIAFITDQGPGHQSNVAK
# BSA TAMRA ctr: BSA probe counter-screen for TCR-CD3 inhibitors | TAMRA-labeled BSA probe fluorescence counterscreen | inhibition, % at 9.4 µM | 1,200 tested, 10% active | shares compounds with TCR-CD3 inh | AID 652035; in the data active means inhibition above about 23%;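 further: 0% = buffer low control and 100% = reference high control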
# TCR-CD3 conf: TCR-CD3 interaction inhibition, confirmation. TAMRA-labeled TCR probe fluorescence binding assay. shares compounds with TCR-CD3 inh. inhibition, % at 9.4 µM. AID 652036. 1,200 tested, 48% active
# The depositor's hits bear a star; . = not tested or not shown. Unless noted, no stated cut-off is given here; in the data, active means inhibition above about 19%; inactive means the rest.
SMILES,ARNT TACC3 PPI,TCR-CD3 inh,HTRA1 inh,ABHD4 inh,SIAE primary,BSA TAMRA ctr,TCR-CD3 conf
CCCCCCCC/C=C\CCCCCCCC(=O)O,-8,-1,2,3,1,.,.
N[C@@H](Cc1ccc(O)c(O)c1)C(=O)O,3,75*,18,29,14,-11,32*
CN(CCC1CCOCC1)C(=O)CC1C(=O)NCCN1C/C=C/c1ccccc1 (stereo unspecified),-4,4,5,1,1,.,.
Cc1ccc(-n2c(O)c(C=Nc3ccccc3-c3n[nH]c(=S)[nH]c3=O)c3ccccc3c2=O)cc1C,1,23*,-110,-104,-115,-4,18
COc1ccccc1CC1CC(=O)N(c2cccc(Cl)c2C)C1=O (stereo unspecified),25,19*,5,0,-2,1,1
O=C(COC(=O)c1cc(-c2cccs2)nn1-c1ccccc1)Nc1ccc(F)c([N+](=O)[O-])c1,-4,21*,-44,-24,-59,0,2
C[C@H]1CN([C@@H](C)CO)C(=O)c2cccc(NS(=O)(=O)c3ccccc3)c2O[C@@H]1CN(C)CC1CCCCC1,10,.,.,.,.,.,.
C[C@@H]1CN([C@H](C)CO)S(=O)(=O)c2ccc(C#Cc3ccc(F)cc3)cc2O[C@H]1CN(C)C(=O)CN(C)C,18,.,.,.,.,.,.
C/C(=N\NC(=O)c1c(C)nc2ccccn12)c1ccc(O)cc1O,1,49*,9,14,5,-12,37*
CC(=NNC(=S)N1CCN(c2ccccn2)CC1)c1ccccn1,22,-5,9,3,4,.,.
C[C@@H]1CN([C@H](C)CO)C(=O)c2cc(NC(=O)Nc3ccc(C(F)(F)F)cc3)ccc2O[C@H]1CN(C)S(=O)(=O)c1cccs1,8,43*,-158,-135,-195,10,23*
Cc1ccc(-c2cc(C(=O)Nc3ccc(S(=O)(=O)Nc4onc(C)c4C)cc3)[nH]n2)c(O)c1,17,32*,-25,-17,-24,-13,20*
C[C@@H]1CN([C@@H](C)CO)C(=O)Cc2cc(NC(=O)Cc3cn(C)c4ccccc34)ccc2O[C@H]1CN(C)CC1CCCCC1,3,.,.,.,.,.,.
C[C@H](CO)N1C[C@H](C)[C@@H](CN(C)S(=O)(=O)c2ccc(F)cc2)Oc2ccc(NC(=O)Nc3ccc(C(F)(F)F)cc3)cc2C1=O,1,22*,-142,-102,-236,14,42*
CC1=NN(C(=O)c2ccccc2)C(O)(c2ccc(Br)cc2)C1 (stereo unspecified),0,24*,32,8,2,-5,25*
C[C@@H]1CCCCO[C@H](CN(C)C(=O)CCC(F)(F)F)[C@@H](C)CN([C@@H](C)CO)C(=O)c2cc(NC(=O)CCCCCC(=O)Nc3ccccc3N)ccc2O1,6,.,.,.,.,.,.
CC(=O)NNC(=S)NC(=O)c1ccc(C)cc1,-1,23*,5,5,11,1,20*
C[C@H]1CN([C@@H](C)CO)C(=O)c2cccc(NC(=O)c3ccncc3)c2O[C@H]1CN(C)C(=O)Nc1ccc(C(F)(F)F)cc1,-4,.,.,.,.,.,.
O=C(C[C@@H]1C=C[C@H](NC(=O)Nc2ccccc2)[C@H](CO)O1)NCc1cccc(F)c1,-5,.,.,.,.,.,.
C[C@@H]1CN([C@H](C)CO)C(=O)c2cc(NC(=O)Nc3ccc4c(c3)OCO4)ccc2O[C@@H](C)CCCCO[C@H]1CN(C)C(=O)c1ccccc1,3,.,.,.,.,.,.
COc1cc(Br)c(/C=C/c2ccc3cccc(O)c3n2)cc1OC,-10,0,10,9,8,.,.
CCOc1ccc2c(c1)C(N(CCN1CCOCC1)C(=O)Nc1ccc(OC)cc1OC)CC(C)(C)O2 (stereo unspecified),21,0,1,6,9,.,.
O=C(CSc1nnc2ccccn12)NNC(=O)c1cccc([N+](=O)[O-])c1,5,80*,4,11,-7,-3,4
O=C(Cc1nnc(NC(=O)c2ccccc2)s1)N/N=C/c1ccc(O)cc1,-1,8,-7,-3,-10,.,.
CC(C)CC#Cc1cnc2c(c1)C(=O)N([C@H](C)CO)C[C@@H](C)[C@H](CN(C)S(=O)(=O)c1cccs1)O2,-1,.,.,.,.,.,.
COc1ccc(OCc2cc(C(=O)N[C@H]3CCCCNC3=O)no2)c(Cl)c1,-4,21*,1,-1,2,1,0
